Bioassay records as filed in PubChem BioAssay.
procasp3 activ – procaspase-3 (human) activation; P42574; recombinant procaspase-3 D3A, Ac-DEVD-pNA absorbance 405 nm; activation, % at 8.5 µM; 330,000 compounds, 0.11% hits; AID 463141;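 active means activation above the mean of all tested compounds plus 3 SD, cut at about 21% in these data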
Target sequence (P42574 whole entry D9A/D28A/D175A): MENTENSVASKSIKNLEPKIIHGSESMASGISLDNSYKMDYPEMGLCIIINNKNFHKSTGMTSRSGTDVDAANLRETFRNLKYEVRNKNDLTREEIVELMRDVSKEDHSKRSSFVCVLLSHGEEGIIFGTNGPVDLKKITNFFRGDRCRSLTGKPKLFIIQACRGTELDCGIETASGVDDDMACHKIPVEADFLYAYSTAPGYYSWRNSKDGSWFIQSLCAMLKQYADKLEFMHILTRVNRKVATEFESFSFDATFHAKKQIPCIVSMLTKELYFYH
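Technique: 405 nm absorbance of p-nitroaniline, reads at 0 and 120 min; Test system: Procaspase-3 D3A mutant; Incubation: 1 h enzyme-compound preincubation, then 2 h substrate reaction, 25 °C; Repeats: singlicate, each compound tested once; Benchmarks: low control DMSO wells, high control DMSO plus 5 µM PC-3 D3A.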
IDE inh – inhibits human insulin-degrading enzyme in HEK cells; P14735; FAbetaB cleavage, fluorescence polarization; inhibition, % at 5.59 µM; 320,000 compounds, 0.41% hits;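 active means percent inhibition above the average of all tested compounds plus 3 SD, set per screening campaign, cut at about 16% in these data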;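 further: IDE supplied by intact live HEK cells; FP after avidin binding of uncleaved biotin substrate so inhibition keeps polarization high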
IDE act – IDE (human) activation, cell-based; P14735; HEK cells, FAbeta-B cleavage, fluorescence polarization; 0% vehicle, 100% cell-free pure enzyme wells; activation, % at 5.96 µM; 340,000 compounds, 0.073% hits;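 active means activation above the mean of all tested compounds plus 3 SD, set per screening campaign, cut at about 17% in these data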
proCasp7 act – activates human procaspase-7, counter-screen for procaspase-3 activators | activation, % at 8.5 µM | recombinant procaspase-7, Ac-DEVD-pNA absorbance 405 nm; D23A/D198A/D206A triple mutant, cannot self-cleave; scale: DMSO 0, 5 µM enzyme 100 | P55210 | 330,000 compounds, 0.093% hits | AID 463210;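 active means percent activation above the screen-wide mean plus 3 SD, cut at about 25% in these data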
Target sequence (P55210 whole entry D23A/D198A/D206A): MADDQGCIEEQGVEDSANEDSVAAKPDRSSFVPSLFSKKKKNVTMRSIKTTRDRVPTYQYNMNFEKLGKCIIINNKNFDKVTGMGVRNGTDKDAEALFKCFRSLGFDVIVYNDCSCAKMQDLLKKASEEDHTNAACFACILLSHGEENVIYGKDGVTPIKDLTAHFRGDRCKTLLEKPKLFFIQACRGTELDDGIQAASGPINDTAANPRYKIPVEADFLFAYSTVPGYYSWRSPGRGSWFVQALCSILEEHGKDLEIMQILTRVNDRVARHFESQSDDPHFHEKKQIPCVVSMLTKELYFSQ
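Assay system: Uncleavable procaspase-7 mutant enzyme | Input: 2 µM procaspase-7 mutant as dispensed | Timing: 1 h compound preincubation, 2 h substrate cleavage, 25 °C | Repeats: One well per compound | Control set: DMSO wells as 0%, DMSO with 5 µM added PC-7 as 100% | Technique: Epi-absorbance of released pNA at 405 nm, two timepoints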
TPT1 inhibitor – inhibitors of Candida albicans tRNA 2'-phosphotransferase TPT1; AID 1962; 300,000 compounds, 0.81% hits; recombinant caTPT1, FP RNA substrate dephosphorylation; inhibition, % at 5 µM;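 active means inhibition above the mean of all tested compounds plus 3 SD, set per screening campaign, cut at about 24% in these data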
TPT1 inh confirm – confirmation of Candida albicans TPT1 inhibitors; shares compounds with TPT1 inhibitor; recombinant caTPT1, fluorescence polarization, RNase T1 coupled; inhibition, % at 5 µM; 2,400 compounds, 74% hits; AID 2149;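 active means inhibition above the primary screen limit, the mean inhibition of all tested compounds plus 3 SD, cut at about 25% in these data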
RNase T1 inh – blocks Aspergillus oryzae RNase T1, a TPT1 counter-screen | 2,400 compounds, 83% hits | inhibition, % at 5 µM | AID 2153 | RNase T1 cleavage, fluorescence polarization, 1536-well | shares compounds with TPT1 inhibitor;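 active means inhibition above the solvent-only control well mean plus 3 SD, limit set per screening run, cut at about 23% in these data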;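 further: inhibitors block cleavage so intact labeled substrate keeps polarization high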
Target sequence (P00651 whole entry, looked up): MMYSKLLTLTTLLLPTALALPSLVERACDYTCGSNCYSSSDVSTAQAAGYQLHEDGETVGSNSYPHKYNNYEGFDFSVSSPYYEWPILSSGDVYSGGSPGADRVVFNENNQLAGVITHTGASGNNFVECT
Of the large screens only hits and unclear results are named; the others gave an inactive call (follow-up assays come after a bar, where shown). This is a sample that favours compounds with a hit; in the whole collection about 1.2% have one here.

CCOC(=O)c1ccc(N2CC(O)=C(c3nc4ccccc4c(=O)[nH]3)C2=N)cc1	TPT1 inhibitor 46.6 | TPT1 inh confirm 40.8 | RNase T1 inh 52.4
COc1ccc(NC(=O)CN(C)C(=O)CSc2nc3ccccc3s2)cc1	TPT1 inhibitor 36.3 | TPT1 inh confirm 35.5 | RNase T1 inh 45.4
COc1ccc(/C=C/C=C2\NC(=S)NC2=O)cc1	TPT1 inhibitor 28 | TPT1 inh confirm inactive | RNase T1 inh 32
Cc1cc(NC(=O)c2ccc(Cl)cc2)cc(C)c1OCC(=O)N1CCOCC1	none
CCOC(=O)c1sc(=NC(=O)c2cccc(OC)c2)n(C)c1C	TPT1 inhibitor 64 | TPT1 inh confirm inactive | RNase T1 inh inactive
Cc1ccccc1N=Cc1cc2c(cc1O)OC(N)=C(C#N)C2c1ccccc1 (stereo not drawn)	TPT1 inhibitor 53 | TPT1 inh confirm 73 | RNase T1 inh 82
NS(=O)(=O)c1cccc(NC(=O)COC(=O)Cc2n[nH]c(=O)c3ccccc23)c1	none (no result: TPT1 inhibitor)
COc1ccc(-c2ccc3c(N)c(C(=O)c4cccc(OC)c4)sc3n2)cc1	TPT1 inhibitor 63 | TPT1 inh confirm 63 | RNase T1 inh 74
CN1CCc2c(sc3c2C(=O)NC(c2ccc(-c4ccc(Cl)cc4)o2)N3)C1 (stereo not drawn)	TPT1 inhibitor 91 (no result: IDE act) | TPT1 inh confirm 86 | RNase T1 inh 96
O=C(O)c1ccccc1SCC(=O)N1CCc2ccccc21	TPT1 inhibitor 139 | TPT1 inh confirm inactive | RNase T1 inh inactive
O=C1CCCN1CC(=O)N1CCCC(N2CCN(c3cccc(Cl)c3)CC2)C1 (stereo not drawn)	none
O=C1NC(c2ccco2)Nc2sc3c(c21)CCN(Cc1ccccc1)C3 (stereo not drawn)	TPT1 inhibitor 53 | TPT1 inh confirm 53 | RNase T1 inh 62
COc1cccc(NC(=O)CN(C)C(=O)CSc2nc(C)cc(C)n2)c1	none (no result: TPT1 inhibitor)
Nc1[nH]c(=O)[nH]c(=O)c1N=Nc1ccc(C(=O)O)cc1	none (no result: procasp3 activ, IDE inh, proCasp7 act, TPT1 inhibitor)
O=C(O)CSc1ncnc2scc(-c3ccc(Br)cc3)c12	TPT1 inhibitor 35 | TPT1 inh confirm 46 | RNase T1 inh 55
O=C1CNC(=S)N1Cc1ccc(F)cc1	none
CCC(CO)Oc1cc(NC(=O)c2ccccc2[N+](=O)[O-])c2ncn(C(C)C)c2c1 (stereo not drawn)	none (no result: TPT1 inhibitor)
COc1ccc(C=C2NC(=S)NC2=O)cc1	none (no result: procasp3 activ, IDE inh, proCasp7 act, TPT1 inhibitor)
CN(C)c1ccc(-c2sc(Nc3ccccc3)n[n+]2-c2ccc(F)cc2)cc1	TPT1 inhibitor 35 | TPT1 inh confirm 93 | RNase T1 inh 98
CCc1cc(=O)oc2cc(OCC(=O)N3CCC(C(N)=O)CC3)ccc12	none
Cc1sc2nc(COC(=O)c3ccc(N4CCCC4)c([N+](=O)[O-])c3)[nH]c(=O)c2c1C	TPT1 inhibitor 69.3 | TPT1 inh confirm 69.4 | RNase T1 inh 78.2
CCOC(=O)c1c(-c2ccc(OC)cc2)csc1/N=C/C1=C(O)CCCC1=O	TPT1 inhibitor 139 | TPT1 inh confirm 33 | RNase T1 inh 50
CCN(CC)C(=O)c1ccc(Oc2ccc([N+](=O)[O-])cc2Cl)cc1	TPT1 inhibitor 44.0 | TPT1 inh confirm inactive | RNase T1 inh inactive
CSc1ccc(CN2CCN(C(=O)CC(C)C)CC2)cc1	TPT1 inhibitor 25.9 | TPT1 inh confirm inactive | RNase T1 inh inactive
O=C1CCc2cc(Br)ccc2O1	none (no result: procasp3 activ, IDE inh, proCasp7 act, TPT1 inhibitor)
Cc1sc2nc(COC(=O)c3ccc(O)cc3)[nH]c(=O)c2c1C	none
CCC(C)(C(=O)NC1CCCCC1)N(C(=O)Cc1cccs1)c1ccccc1 (stereo not drawn)	TPT1 inhibitor 68 | TPT1 inh confirm inactive | RNase T1 inh inactive
O=C(Nc1ccc(F)cc1)N1CCN(c2nc3ccccc3s2)CC1	none
CCOC(=O)c1c(/N=C/C2=C(O)CCCC2=O)sc(C)c1C	none
COc1ccc(NC(=O)N/C=C/c2ccco2)cc1	none
Cc1cccc(/N=C/c2sc3ccccc3c2O)n1	TPT1 inhibitor 85.5 | TPT1 inh confirm 29.2 | RNase T1 inh 40.3
O=[N+]([O-])c1ccc(N2CCCCC2)cc1N1CCOCC1	TPT1 inhibitor 25 | TPT1 inh confirm inactive | RNase T1 inh inactive
COc1ccc(C(=O)Nc2ccc3oc(-c4cccnc4)nc3c2)cc1OC	none
COc1ccccc1NC(=O)c1sc2nc(-c3ccco3)ccc2c1N	TPT1 inhibitor 28 | TPT1 inh confirm inactive | RNase T1 inh 27
COc1ccc(N=NC2=C(O)CC(C)(C)CC2=O)c(OC)c1	TPT1 inhibitor 60 | TPT1 inh confirm 61 | RNase T1 inh 75
Cc1cccc(C(=O)OCC(=O)NCC2COc3ccccc3O2)c1 (stereo not drawn)	none (no result: TPT1 inhibitor)
COc1cc(OC)cc(C(=O)NNS(=O)(=O)c2ccc(F)cc2)c1	none
O=[N+]([O-])c1ccc(N/N=C\c2cccn2-c2ccccc2)nc1	TPT1 inhibitor 88.3 | TPT1 inh confirm 78.4 | RNase T1 inh 90.2
CCn1nc(C(=O)Nc2ccc(S(=O)(=O)Nc3nccs3)cc2)c2ccccc2c1=O	TPT1 inhibitor 30.6 | TPT1 inh confirm 53.6 | RNase T1 inh 70.8
CCCN(C(=O)c1ccco1)c1nnc(-c2ccccc2C)s1	none
COc1ccc(S(=O)(=O)N2CC(O)CC2C(=O)OCc2nc3sc(C)c(C)c3c(=O)[nH]2)cc1 (stereo not drawn)	TPT1 inhibitor 32.7 | TPT1 inh confirm 47.3 | RNase T1 inh 64.9
COc1ccc(-c2cc3nc4c(c(N5CCC6(CC5)OCCO6)n3n2)CCC4)cc1	none
Cc1ccc(/C=C/C(=O)N2CCCN(C(=O)/C=C/c3ccc(C)cc3)CC2)cc1	none
CCN1C(=S)SC(=O)C1=C1C=C(C)N(CCO)C(C)=C1	TPT1 inhibitor 38 | TPT1 inh confirm 53 | RNase T1 inh 62
Cc1ccc(N2C(=O)C3C(C(=O)c4ccccc4)=NN(c4ccccc4)C3C2=O)cc1 (stereo not drawn)	TPT1 inhibitor 29.1 | TPT1 inh confirm 37.0 | RNase T1 inh 50.9
Cc1[nH]n(C)c(=O)c1[N+](=O)[O-]	none
Cc1cccc(NC(=O)c2cnn(-c3ccccc3)c2C)c1C	none
CN1CCc2c(sc3c2C(=O)NC(c2cccc(OC(=O)c4cccs4)c2)N3)C1 (stereo not drawn)	TPT1 inhibitor 99 | TPT1 inh confirm 110 | RNase T1 inh 110
